From ChEMBL document CHEMBL3739254, “Synthesis of apoptotic chalcone analogues in HepG2 human hepatocellular carcinoma cells” (Bioorg Med Chem Lett, 2015) come the findings set out here.

The term IC50 denotes the midpoint of a concentration-inhibition curve.

The structures appear in SMILES notation. Active and inactive are the calls of the source. The calls are words filed in the database; no cut-off is given here.

Assay [1] has as its system HepG2. Nature of the assay: Cytotoxicity against human HepG2 cells assessed as cell viability at 5 to 100 uM after 24 hrs by MTT assay. In kind it is functional. In outline: (§1)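 HepG2 cells kept in DMEM with 10% FBS and penicillin/streptomycin at 37 °C under 5% CO2. Cells were exposed for 24 h to chalcone analogues at various concentrations, up to 100 µM, and viability was then read by MTT assay.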

Assay [2] concerns HepG2. Put plainly: Cytotoxicity against human HepG2 cells assessed as cell viability at 5 to 100 uM after 24 hrs by MTT assay relative to control. In kind it is functional, cell-based. In outline: as §1
(In general: Tetrazolium assays rely on reduction of a dye to a coloured formazan, in cell work by metabolically active cells.)

Assay [3] concerns HepG2. Put plainly: Cytotoxicity against human HepG2 cells assessed as cell viability at 50 uM after 24 hrs by MTT assay. In kind it is functional. The note with it: HepG2, 24 h, read-out: GI. In outline:
as §1

In assay [4] the test system is HepG2. Nature of the assay: Cytotoxicity against human HepG2 cells assessed as cell viability at 100 uM after 24 hrs by MTT assay. The note with it: HepG2, 24 h, read-out: GI. The format is functional. In outline: as §1
For assay [5], the system named is HepG2. Put plainly: Cytotoxicity against human HepG2 cells assessed as cell viability after 24 hrs by MTT assay. In kind it is functional, cell-based. The note with it: HepG2, 24 h. In outline: as §1
Assay [6] has as its system LLC-PK1. Put plainly: Cytotoxicity against porcine LLC-PK1 cells assessed as cell viability after 24 hrs by MTT assay. The format is cell-based. The note with it: Sus scrofa, LLC-PK1, 24 h.
In assay [7] the test system is HepG2. Nature of the assay: Induction of apoptosis in human HepG2 cells assessed as early apoptotic cells at 25 uM by annexin V-FITC/propidium iodide staining-based flow cytometric analysis (reference value: 1.9 +/- 0.5%). The format is functional. A general note: A flow cytometer gives signals particle by particle.
The test system of assay [8] is HepG2. Put plainly: Induction of apoptosis in human HepG2 cells assessed as early apoptotic cells at 50 uM by annexin V-FITC/propidium iodide staining-based flow cytometric analysis (reference value: 1.9 +/- 0.5%). In kind it is functional.
For assay [9], the system named is HepG2. Put plainly: Induction of apoptosis in human HepG2 cells assessed as cell shrinking at 25 to 50 uM by phase contrast microscopic analysis. In kind it is functional, cell-based.
The subject of assay [10] is HepG2. Nature of the assay: Induction of apoptosis in human HepG2 cells assessed as progressive condensation at 25 to 50 uM by phase contrast microscopic analysis. The format is functional, cell-based.
Assay [11] relates to HepG2. Nature of the assay: Induction of apoptosis in human HepG2 cells assessed as karyorrhexis at 25 to 50 uM by phase contrast microscopic analysis. In kind it is functional, cell-based.
In assay [12] the test system is HepG2. Nature of the assay: Induction of apoptosis in human HepG2 cells assessed as cleavage of caspase-8 at 25 to 50 uM after 24 hrs by Western blot analysis. The format is functional, cell-based. In outline: (§2)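 HepG2 cells were grown in 60 mm dishes and treated at 25 and 50 µM for 24 h. Whole-cell extracts were made in RIPA buffer with 1× protease inhibitor cocktail and 1 mM PMSF. Lysates (20 µg) were run on SDS–PAGE and transferred to PVDF. Blots were probed with epitope-specific antibodies against GAPDH and the target proteins and detected by ECL.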
A general note: In western blotting, separated proteins are transferred to a membrane and probed.

In assay [13] the test system is HepG2. Put plainly: Induction of apoptosis in human HepG2 cells assessed as cleavage of caspase-3 at 25 to 50 uM after 24 hrs by Western blot analysis. In kind it is functional, cell-based. In outline:
as §2

In assay [14] the test system is HepG2. Nature of the assay: Induction of apoptosis in human HepG2 cells assessed as cleavage of PARP at 25 to 50 uM after 24 hrs by Western blot analysis. The format is functional, cell-based. In outline: as §2
Assay [15] has as its system HepG2. Nature of the assay: Induction of apoptosis in human HepG2 cells assessed as cleavage of caspase-9 at 25 to 50 uM after 24 hrs by Western blot analysis. The format is functional, cell-based. In outline: as §2
For assay [16], the system named is HepG2. Put plainly: Induction of apoptosis in human HepG2 cells assessed as increase in Bax/Bcl2 ratio at 25 to 50 uM after 24 hrs by Western blot analysis. The format is functional, cell-based. In outline:
as §2

For the compound `COc1cc(/C=C/C(=O)c2ccc(Br)cc2)cc(OC)c1Br`, in [1], the “growth inhibition (GI)” value is reported as greater than 50%.

Turning to `CCn1c2ccccc2c2cc(/C=C/C(=O)c3ccc(Cl)cc3)ccc21`, the “growth inhibition (GI)” value in assay [2] was “inactive”.

Regarding `O=C(/C=C/c1ccc2ccccc2c1)c1ccc(Br)cc1`, in assay [2], the “growth inhibition (GI)” value was “inactive”.

Regarding `COc1ccc(C(=O)/C=C/c2ccc(-c3ccccc3)cc2)cc1OC`, the “growth inhibition (GI)” value in assay [2] was “inactive”.

`COc1cccc(C(=O)/C=C/c2cc(OC)c(Br)c(OC)c2)c1`: the inhibition of growth at 50 µM in assay [3] was no more than 91%. For the same compound, the inhibition of growth at 100 µM in assay [4] is 98%. For the same compound, the “growth inhibition (GI)” value in assay [1] was greater than 50%. For the same compound, the results for the IC50 in [5] and in assay [6] were 26 µM and 83 µM, respectively. The Activity in [7] amounted to 8.5%; in assay [8] it was 31.2%. Moreover, the result in assay [9], in [10], in [11], in assay [12], in assay [13] and in [14] was Active. Also, the outcome in assay [16] was Active. Besides, the result in [15] was inactive.

For the compound `O=C(/C=C/c1ccc2ccccc2c1)c1ccc(Cl)cc1`, the “growth inhibition (GI)” value in assay [2] is “inactive”.

For `O=C(/C=C/c1ccc(-c2ccccc2)cc1)c1ccc(Cl)cc1`, the “growth inhibition (GI)” value in assay [2] was “inactive”.

For the compound `CCn1c2ccccc2c2cc(/C=C/C(=O)c3ccc(OC)c(OC)c3)ccc21`, the “growth inhibition (GI)” value in assay [2] is “inactive”.
